Screening data from PubChem.
ABCB1 inh: human ABCB1 inhibition, ABCG2 as counter-screen; inhibition, % at 6.6 µM; 190,000 compounds, 0.067% hits; P08183; CCRF-Adr cells, JC-1 efflux, flow cytometry; in the data active = inhibition above about 40%;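 note: 0% = vehicle and 100% = reference inhibitor; higher value means more JC-1 retained so stronger ABCB1 efflux block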
Target sequence (P08183 whole entry, looked up): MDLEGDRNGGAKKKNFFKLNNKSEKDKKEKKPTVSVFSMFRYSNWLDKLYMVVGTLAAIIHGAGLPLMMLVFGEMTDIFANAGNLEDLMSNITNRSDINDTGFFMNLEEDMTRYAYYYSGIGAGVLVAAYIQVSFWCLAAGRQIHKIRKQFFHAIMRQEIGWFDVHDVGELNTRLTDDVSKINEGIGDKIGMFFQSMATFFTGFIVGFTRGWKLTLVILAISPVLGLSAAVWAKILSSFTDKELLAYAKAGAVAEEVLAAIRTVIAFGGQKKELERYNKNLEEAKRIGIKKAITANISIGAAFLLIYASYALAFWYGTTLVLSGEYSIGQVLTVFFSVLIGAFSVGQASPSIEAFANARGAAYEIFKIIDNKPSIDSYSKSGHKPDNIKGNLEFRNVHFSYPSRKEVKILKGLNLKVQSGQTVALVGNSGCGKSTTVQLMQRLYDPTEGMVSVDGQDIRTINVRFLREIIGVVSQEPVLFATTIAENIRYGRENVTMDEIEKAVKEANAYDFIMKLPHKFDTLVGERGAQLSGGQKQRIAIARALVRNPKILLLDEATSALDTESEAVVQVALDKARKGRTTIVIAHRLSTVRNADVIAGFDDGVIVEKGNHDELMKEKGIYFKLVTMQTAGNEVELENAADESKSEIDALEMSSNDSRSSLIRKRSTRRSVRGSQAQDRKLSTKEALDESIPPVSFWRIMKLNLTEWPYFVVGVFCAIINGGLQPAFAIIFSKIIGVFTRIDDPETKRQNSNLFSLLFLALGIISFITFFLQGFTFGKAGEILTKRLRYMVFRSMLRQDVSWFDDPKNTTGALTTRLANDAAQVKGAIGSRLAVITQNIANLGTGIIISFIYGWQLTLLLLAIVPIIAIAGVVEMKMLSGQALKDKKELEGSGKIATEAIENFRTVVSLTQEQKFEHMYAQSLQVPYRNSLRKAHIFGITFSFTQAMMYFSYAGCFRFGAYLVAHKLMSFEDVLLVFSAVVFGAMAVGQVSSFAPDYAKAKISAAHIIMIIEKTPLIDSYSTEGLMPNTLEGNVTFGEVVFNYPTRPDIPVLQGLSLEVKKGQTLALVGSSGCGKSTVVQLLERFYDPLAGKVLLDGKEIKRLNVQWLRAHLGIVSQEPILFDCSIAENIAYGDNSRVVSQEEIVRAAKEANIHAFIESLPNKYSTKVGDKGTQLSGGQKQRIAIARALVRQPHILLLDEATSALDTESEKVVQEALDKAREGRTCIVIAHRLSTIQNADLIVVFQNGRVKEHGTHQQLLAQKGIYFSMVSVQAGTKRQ
ABCG2 block: blocks JC-1 efflux by human ABCG2 transporter; IgMXP3 cells, flow cytometry; inhibition, % at 6.6 µM; 190,000 compounds, 0.1% hits; AID 1325;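 active = inhibition above 80%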;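 note: 0% = DMSO and 100% = nicardipine control wells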
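System: two drug-resistant human cell lines, ABCG2 and ABCB1; controls: nicardipine high and DMSO low controls; times: 10 min exposure at 25 °C with rotation, no wash; detection: flow cytometry of retained JC-1 fluorescence; read-out basis: percent efflux inhibition, scaled nicardipine 100% to DMSO 0%; doses: one concentration, 6.6 µM final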
MEKK2 WT-MEK5: raises or lowers MEK5 binding to wildtype human MEKK2 PB1 domain; bead flow cytometry, Alexa488-MEK5 binding to MEKK2 WT; actives lie on both sides; 290,000 compounds, 1.1% hits; binding response (% of control), % at 10 µM; Q9Y2U5; in the data active = binding response below about 67% or above about 130%; inconclusive = no clear call, values can overlap the other calls; inactive = in between
MEKK2mut PB1 HTS: signal of MEK5 binding to mutant human MEKK2 PB1 domain | bead flow cytometry, Alexa488-MEK5 binding to MEKK2 mutant | percent response, % at 10 µM | 290,000 compounds, 0.35% hits; in the data active = percent response above about 24%, passing the limit was not always enough
MEKK3 PB1 HTS: modulators (inhibitors or enhancers) of MEK5 binding to human MEKK3 PB1 domain; 290,000 compounds, 1.4% hits; bead-based flow cytometry, Alexa488-MEK5 binding to MEKK3; actives lie on both sides; 0 = blocked by unlabeled MEK5, 100 = vehicle; binding response (% of control), % at 10 µM;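 active = binding response more than 3 SD above or below the average of its plate-row segment, actives on both sides; inconclusive = wells at one plate position flagged as instrument error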;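 note: Alexa488 bead fluorescence after subtracting the streptavidin-only scavenger bead signal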
MEKK2wt confirm: raises or lowers MEK5 binding to wildtype human MEKK2, retest. shares compounds with MEKK3 PB1 HTS. bead flow cytometry, Alexa488-MEK5 binding to MEKK2 WT; actives lie on both sides. binding response (% of control), % at 10 µM. 5,900 compounds, 2.4% hits; in the data active = binding response below about 16% or above about 210%; inactive = in between
MEKK2mut confirm: signal of MEK5 binding to mutant human MEKK2, retest; bead flow cytometry, Alexa488-MEK5 binding to MEKK2 mutant; percent response, % at 10 µM; shares compounds with MEKK3 PB1 HTS; 5,900 compounds, 2% hits; in the data active = percent response mostly above about 71%, no sharp cut-off; inactive = mostly below about 38%;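 note: higher means compound restores mutant binding toward wildtype level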
MEKK3-MEK5 inh: confirmation of inhibitors of MEK5 binding to human MEKK3 | shares compounds with MEKK3 PB1 HTS | bead flow cytometry, Alexa488-MEK5 binding to MEKK3; hits give low values | binding response (% of control), % at 10 µM | 5,900 compounds, 1.8% hits | AID 1894;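 active = binding response below 72% of control, or above a set upper limit, though filed actives all read lower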;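 note: 100% = DMSO only wells and 0% = binding blocked by excess unlabeled MEK5; lower values mean stronger disruption of MEK5 binding to MEKK3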
* marks the source's active call; other numbers are inactive results; ? = inconclusive; / = no result shown; [ ] = dose if it differs, or a comment. Only some compounds are listed: those with a hit (about 2.3% of all), similar ones and a draw of the others.

SMILES	ABCB1 inh	ABCG2 block	MEKK2 WT-MEK5	MEKK2mut PB1 HTS	MEKK3 PB1 HTS	MEKK2wt confirm	MEKK2mut confirm	MEKK3-MEK5 inh
CC1CCN(C(=O)CN(Cc2ccc(F)cc2)S(C)(=O)=O)CC1	/	/	106.0	5.0	105.0	/	/	/
Cc1nc(-c2nc(-c3c(C(=O)NN)noc3C)cs2)cs1	0.3	5.7	122.0	6.0	147.0*	109.0	9.0	106.0
COC(=O)C1=C(COc2ccccc2)NC(=O)NC1c1ccc2ccccc2c1 (configuration not stated)	/	/	103.0	6.0	104.0	/	/	/
CCN(c1ccccc1)S(=O)(=O)c1ccc(C(=O)N(CCCN(C)C)c2nc3c(C)cccc3s2)cc1	/	/	154.0*	20.0	103.0	166.0	31.0	110.0
Cc1ccc(-n2c(SCC(=O)N3CC(=O)Nc4ccccc43)nc3ccccc3c2=O)cc1C	10.4	6.1	99.0	0.0	136.0*	92.0	-6.0	97.0
CCCC[C@@H](CN[C@H](C)CNC)NCC1CCC(C(C)(C)C)CC1 (some centres not stated)	/	/	131.0	2.0	108.0	/	/	/
CCC(C)c1ccc(NC(=O)c2ccco2)cc1 (configuration not stated)	/	/	101.0	7.0	104.0	/	/	/
CCCOc1ccc(-c2c(C(=O)N/N=C/C3CCCCC3)nnn2-c2nonc2N)cc1	/	/	104.0	2.0	100.0	/	/	/
CC1(C)Cc2ccccc2/C(=C/C(=O)N2CCCCCC2)N1	0.3	1.9	85.0	-9.0	79.0*[inhibitor]	103.0	3.0	102.0
Cc1ccc2c(c1)c1c3n2CCN(CC(O)CNC(C)C)C3CCC1 (configuration not stated)	/	/	169.0*	12.0	107.0	119.0	4.0	98.0
CC1=CC(C)(C)n2c(O)c(N=NC(N)=S)c3c(C)ccc1c32	0.2	1.9	107.0	14.0	101.0	/	/	/
CCOc1ccc(C(=O)NCC(=O)N2CCC3CCCCC3C2)cc1OCC (configuration not stated)	/	/	101.0	5.0	99.0	/	/	/
Cn1c(SCC(=O)NC2CCCCC2)nnc1-c1ccccc1O	/	/	106.0	6.0	102.0	/	/	/
CCn1c(SCC(=O)NC)nnc1C(C)C	0.0	0.1	102.0	3.0	94.0	/	/	/
Nc1cc(Cl)ccc1Nc1ccncc1	/	/	101.0	4.0	99.0	/	/	/
CCC(CC)NC(=O)CON=C1c2ccccc2-c2ccccc21	0.9	4.2	107.0	0.0	146.0*	99.0	-2.0	102.0
COc1cc(NC(=O)C2CCCN(c3ncccn3)C2)cc(OC)c1 (configuration not stated)	0.4	1.1	86.0	-1.0	63.0*[inhibitor]	85.0	-10.0	87.0
COc1ccc(C2=NOC(C(=O)N3CCN(C(=O)c4ccco4)CC3)C2)cc1OC (configuration not stated)	/	/	96.0	-11.0	100.0	/	/	/
CC(=O)N1CC(C)Oc2ccc(S(=O)(=O)Nc3ccc(Cl)cn3)cc21 (configuration not stated)	/	/	97.0	2.0	95.0	/	/	/
CCO/C=C1\SC(=S)N(c2ccc(Cl)cc2)C1=O	/	/	104.0	1.0	108.0	/	/	/
CC(=O)Oc1ccc(C(=O)Cc2ccc3ccccc3n2)c(O)c1C	0.1	0.7	105.0	7.0	135.0*	110.0	3.0	108.0
COc1ccc(P(=O)(COc2ccc([N+](=O)[O-])cc2)c2ccc(OC)cc2)cc1	1.9	13.3	101.0	-1.0	66.0*[inhibitor]	94.0	-3.0	94.0
Cc1cccc2sc(NC(=O)CN3C(=O)NC4(CCCC4)C3=O)nc12	/	/	95.0	-6.0	97.0	/	/	/
Cc1ccc(NS(=O)(=O)c2cccc(C(=O)N/N=C/c3ccc4c(c3)OCCO4)c2)c(C)c1	1.8	-1.2	110.0	0.0	129.0*	97.0	-3.0	98.0
CCc1nnc(SCC(=O)Nc2ccc(N3CCN(S(C)(=O)=O)CC3)cc2)o1	/	/	99.0	1.0	105.0	/	/	/
CCCCc1nnc(SCC(=O)NC2CCCCC2)n1C	/	/	111.0	10.0	106.0	/	/	/
Cc1nc(-c2nc(-c3c(C(=O)NNC(=O)c4ccc(Cl)cc4)noc3C)cs2)cs1	/	/	107.0	2.0	103.0	/	/	/
O=C(N/C(=C/c1cccc(Br)c1)c1nc(=S)[nH][nH]1)c1ccccc1	-1.8	-11.6	101.0	3.0	100.0	/	/	/
